{"source": "ChEMBL document CHEMBL5705905", "about": "“Pharmacological targeting of kinases MST1 and MST2 augments tissue repair and regeneration” (Sci Transl Med, 2016)", "key": {"[1]": {"target": "Ribosomal protein S6 kinase alpha-1 (Homo sapiens) (UniProt Q15418)", "sequence (Q15418 whole entry, the tested form may be a part)": "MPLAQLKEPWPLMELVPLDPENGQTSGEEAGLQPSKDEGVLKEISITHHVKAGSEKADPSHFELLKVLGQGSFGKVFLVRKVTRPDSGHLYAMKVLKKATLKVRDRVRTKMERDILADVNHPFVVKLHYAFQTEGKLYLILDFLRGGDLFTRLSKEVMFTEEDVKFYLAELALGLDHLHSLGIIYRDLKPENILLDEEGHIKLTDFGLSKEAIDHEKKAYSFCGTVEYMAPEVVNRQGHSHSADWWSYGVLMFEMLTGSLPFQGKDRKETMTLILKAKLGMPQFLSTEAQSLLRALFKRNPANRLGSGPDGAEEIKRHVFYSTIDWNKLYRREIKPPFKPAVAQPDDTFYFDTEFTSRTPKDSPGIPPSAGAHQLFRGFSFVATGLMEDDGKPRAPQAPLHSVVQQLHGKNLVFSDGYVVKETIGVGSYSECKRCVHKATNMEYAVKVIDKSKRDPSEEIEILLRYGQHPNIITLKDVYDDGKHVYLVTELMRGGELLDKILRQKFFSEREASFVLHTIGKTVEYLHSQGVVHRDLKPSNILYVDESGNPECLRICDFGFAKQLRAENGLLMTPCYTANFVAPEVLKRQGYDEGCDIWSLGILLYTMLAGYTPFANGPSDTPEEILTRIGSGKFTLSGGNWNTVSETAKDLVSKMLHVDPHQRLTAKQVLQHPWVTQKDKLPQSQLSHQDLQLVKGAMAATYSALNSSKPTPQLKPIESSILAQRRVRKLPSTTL", "assay": "Inhibition of C-terminal kinase domain RSK1 (unknown origin) assessed as remaining activity at 1 uM by Kinome scan method relative to control", "summary_of_the_method": "(§1)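 Active-site-dependent competition-binding (KINOMEscan) panel of 468 kinases, test compound at 1 μM (from a 10 mM DMSO stock). Read-out is ctrl% = (test signal − positive control signal)/(negative control signal − positive control signal) × 100. DMSO is the negative control (100%) and a control compound is the positive control (0%). Lower ctrl% means tighter binding.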"}, "[2]": {"assay": "Acute toxicity in wild-type mouse assessed as ratio of liver weight to body weight at 1 mg/kg,ip administrated twice daily for 6 days", "format": "organism-based", "settings": "in vivo, 144 h, time 6 day", "summary_of_the_method": "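Wild-type mice underwent two-thirds partial hepatectomy with vehicle or 1 mg/kg i.p. twice per day, starting with a dose before surgery. Liver/body weight ratio was followed over postoperative days, n = 5; means ± SD.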"}, "Aurora kinase B": {"target": "Aurora kinase B (Homo sapiens, UniProt Q96GD4)", "sequence (Q96GD4 whole entry)": "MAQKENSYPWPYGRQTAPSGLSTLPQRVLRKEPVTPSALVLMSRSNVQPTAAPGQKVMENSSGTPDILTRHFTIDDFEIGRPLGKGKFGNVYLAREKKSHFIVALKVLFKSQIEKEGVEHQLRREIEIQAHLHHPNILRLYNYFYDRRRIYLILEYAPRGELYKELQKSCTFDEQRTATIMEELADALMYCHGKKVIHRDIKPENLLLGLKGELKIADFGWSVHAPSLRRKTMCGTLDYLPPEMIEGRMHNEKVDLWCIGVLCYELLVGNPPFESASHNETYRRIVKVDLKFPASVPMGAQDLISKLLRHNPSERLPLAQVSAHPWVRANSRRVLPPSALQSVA", "assay": "Inhibition of AURKB (unknown origin) in presence of ATP by enzymatic assay"}, "[3]": {"target": "Rho-associated protein kinase 2 (Homo sapiens) (UniProt O75116)", "sequence (O75116 whole entry, looked up)": "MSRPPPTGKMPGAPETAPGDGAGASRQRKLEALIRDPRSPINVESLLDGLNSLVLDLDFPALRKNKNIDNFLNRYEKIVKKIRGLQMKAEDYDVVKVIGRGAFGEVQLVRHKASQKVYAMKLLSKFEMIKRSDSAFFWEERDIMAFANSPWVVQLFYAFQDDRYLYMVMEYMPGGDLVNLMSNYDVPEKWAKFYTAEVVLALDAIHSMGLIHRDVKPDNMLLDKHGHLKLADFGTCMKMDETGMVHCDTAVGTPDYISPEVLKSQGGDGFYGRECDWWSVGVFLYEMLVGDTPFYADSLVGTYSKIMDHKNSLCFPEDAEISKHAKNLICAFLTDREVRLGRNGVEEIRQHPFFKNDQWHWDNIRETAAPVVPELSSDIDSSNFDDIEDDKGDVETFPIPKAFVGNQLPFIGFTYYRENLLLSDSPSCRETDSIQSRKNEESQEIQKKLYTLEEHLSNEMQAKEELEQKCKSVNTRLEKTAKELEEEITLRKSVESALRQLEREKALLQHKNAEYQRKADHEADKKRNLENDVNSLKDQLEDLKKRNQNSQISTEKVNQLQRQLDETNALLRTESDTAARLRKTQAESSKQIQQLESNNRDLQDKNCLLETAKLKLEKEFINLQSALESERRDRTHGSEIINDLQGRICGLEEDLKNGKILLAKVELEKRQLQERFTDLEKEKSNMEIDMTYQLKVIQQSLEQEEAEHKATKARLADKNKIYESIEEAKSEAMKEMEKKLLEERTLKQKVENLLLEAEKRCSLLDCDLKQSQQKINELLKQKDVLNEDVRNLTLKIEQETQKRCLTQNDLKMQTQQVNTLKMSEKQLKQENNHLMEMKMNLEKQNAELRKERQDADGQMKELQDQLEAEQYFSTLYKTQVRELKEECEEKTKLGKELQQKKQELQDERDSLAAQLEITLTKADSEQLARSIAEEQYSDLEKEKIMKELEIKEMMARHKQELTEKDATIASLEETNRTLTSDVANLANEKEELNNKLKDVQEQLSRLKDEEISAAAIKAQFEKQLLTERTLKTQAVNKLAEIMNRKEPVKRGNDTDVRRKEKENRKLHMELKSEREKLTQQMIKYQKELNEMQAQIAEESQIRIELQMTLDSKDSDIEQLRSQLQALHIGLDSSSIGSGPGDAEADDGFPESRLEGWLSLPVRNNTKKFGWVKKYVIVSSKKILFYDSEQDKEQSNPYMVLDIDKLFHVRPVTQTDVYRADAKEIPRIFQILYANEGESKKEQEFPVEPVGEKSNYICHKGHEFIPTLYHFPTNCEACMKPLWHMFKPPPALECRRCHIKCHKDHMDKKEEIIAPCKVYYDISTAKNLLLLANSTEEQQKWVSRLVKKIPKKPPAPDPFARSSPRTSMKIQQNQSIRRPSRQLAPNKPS", "assay": "Inhibition of ROCK2 (unknown origin) assessed as remaining activity at 1 uM by Kinome scan method relative to control"}, "[4]": {"tested_on": "Tyrosine-protein kinase ABL1 (Homo sapiens), P00519 [Y253F]", "assay": "Inhibition of phosphorylated ABL1 Y253F mutant (unknown origin) assessed as remaining activity at 1 uM by Kinome scan method relative to control"}, "Homo sapiens": {"species": "Homo sapiens", "assay": "Inhibition of recombinant His-tagged full-length MST1 Y101F/D109A mutant (unknown origin) expressing in Escherichia coli assessed as GST-tagged MOB1 phosphorylation level at 0.01 to 1 uM incubated for 15 min by immunoblot analysis", "settings": "dose 0.01-1 µM"}, "[5]": {"target": "Atypical kinase COQ8B, mitochondrial (Homo sapiens) (UniProt Q96D53)", "assay": "Inhibition of ADCK4 (unknown origin) assessed as remaining activity at 1 uM by Kinome scan method relative to control", "summary_of_the_method": "as §1"}, "[6]": {"target": "Discoidin domain-containing receptor 2 (Homo sapiens) (UniProt Q16832)", "assay": "Inhibition of DDR2 (unknown origin) assessed as remaining activity at 1 uM by Kinome scan method relative to control"}, "[7]": {"target": "Tyrosine-protein kinase Fer (Homo sapiens) (UniProt P16591)", "sequence (P16591 whole entry, looked up)": "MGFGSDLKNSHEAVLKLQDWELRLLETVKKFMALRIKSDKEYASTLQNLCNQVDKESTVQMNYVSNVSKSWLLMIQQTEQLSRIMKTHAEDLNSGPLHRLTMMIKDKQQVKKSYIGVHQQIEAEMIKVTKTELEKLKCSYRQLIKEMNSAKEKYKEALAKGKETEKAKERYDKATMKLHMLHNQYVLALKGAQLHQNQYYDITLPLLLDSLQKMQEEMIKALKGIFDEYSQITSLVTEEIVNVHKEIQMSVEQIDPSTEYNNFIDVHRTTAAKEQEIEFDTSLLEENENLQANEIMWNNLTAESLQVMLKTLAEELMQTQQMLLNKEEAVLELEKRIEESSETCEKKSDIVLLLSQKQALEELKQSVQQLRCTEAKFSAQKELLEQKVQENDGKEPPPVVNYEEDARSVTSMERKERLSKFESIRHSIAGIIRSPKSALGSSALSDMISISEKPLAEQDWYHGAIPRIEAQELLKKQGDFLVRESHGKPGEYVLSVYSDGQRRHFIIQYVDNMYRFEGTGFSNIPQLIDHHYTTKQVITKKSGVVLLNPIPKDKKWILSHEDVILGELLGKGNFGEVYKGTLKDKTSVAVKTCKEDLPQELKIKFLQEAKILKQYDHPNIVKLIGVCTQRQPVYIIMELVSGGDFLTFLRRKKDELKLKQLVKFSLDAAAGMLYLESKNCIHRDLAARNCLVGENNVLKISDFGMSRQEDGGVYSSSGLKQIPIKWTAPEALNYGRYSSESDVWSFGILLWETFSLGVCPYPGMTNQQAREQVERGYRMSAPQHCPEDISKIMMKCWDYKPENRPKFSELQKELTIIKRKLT", "assay": "Inhibition of FER (unknown origin) assessed as remaining activity at 1 uM by Kinome scan method relative to control"}, "[8]": {"target": "Activin receptor type-2A (Homo sapiens) (UniProt P27037)", "assay": "Inhibition of ACVR2A (unknown origin) assessed as remaining activity at 1 uM by Kinome scan method relative to control", "summary_of_the_method": "as §1"}, "[9]": {"target": "Serine/threonine-protein kinase B-raf (Homo sapiens) (UniProt P15056)", "sequence (P15056 whole entry)": "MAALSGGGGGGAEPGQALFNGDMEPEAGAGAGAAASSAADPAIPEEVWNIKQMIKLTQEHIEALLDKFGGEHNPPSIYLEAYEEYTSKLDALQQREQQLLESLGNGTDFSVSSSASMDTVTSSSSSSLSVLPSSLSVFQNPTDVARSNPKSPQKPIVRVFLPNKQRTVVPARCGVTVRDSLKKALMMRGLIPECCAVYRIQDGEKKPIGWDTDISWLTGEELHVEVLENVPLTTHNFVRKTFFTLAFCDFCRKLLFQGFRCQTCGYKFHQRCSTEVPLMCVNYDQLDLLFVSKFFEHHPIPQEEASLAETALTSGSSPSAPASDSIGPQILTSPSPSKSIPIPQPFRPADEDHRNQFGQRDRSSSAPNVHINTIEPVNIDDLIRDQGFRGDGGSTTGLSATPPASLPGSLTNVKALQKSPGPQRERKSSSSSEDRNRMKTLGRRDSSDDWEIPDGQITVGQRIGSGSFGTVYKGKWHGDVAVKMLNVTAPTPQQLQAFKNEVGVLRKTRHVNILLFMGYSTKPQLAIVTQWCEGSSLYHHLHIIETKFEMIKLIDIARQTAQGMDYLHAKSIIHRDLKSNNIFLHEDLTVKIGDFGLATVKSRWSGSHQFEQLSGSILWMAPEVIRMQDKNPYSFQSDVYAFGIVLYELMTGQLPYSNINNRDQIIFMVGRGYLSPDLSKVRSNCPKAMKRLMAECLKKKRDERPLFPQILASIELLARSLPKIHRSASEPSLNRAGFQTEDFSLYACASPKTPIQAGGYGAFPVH", "assay": "Inhibition of BRAF (unknown origin) assessed as remaining activity at 1 uM by Kinome scan method relative to control", "summary_of_the_method": "as §1"}, "[10]": {"target": "Mitogen-activated protein kinase 11 (Homo sapiens) (UniProt Q15759)", "assay": "Inhibition of P38beta (unknown origin) assessed as remaining activity at 1 uM by Kinome scan method relative to control"}, "[11]": {"target": "RAC-gamma serine/threonine-protein kinase (Homo sapiens) (UniProt Q9Y243)", "assay": "Inhibition of AKT3 (unknown origin) assessed as remaining activity at 1 uM by Kinome scan method relative to control", "summary_of_the_method": "as §1"}, "[12]": {"target": "Serine/threonine-protein kinase Nek9 (Homo sapiens) (UniProt Q8TD19)", "sequence (Q8TD19 whole entry)": "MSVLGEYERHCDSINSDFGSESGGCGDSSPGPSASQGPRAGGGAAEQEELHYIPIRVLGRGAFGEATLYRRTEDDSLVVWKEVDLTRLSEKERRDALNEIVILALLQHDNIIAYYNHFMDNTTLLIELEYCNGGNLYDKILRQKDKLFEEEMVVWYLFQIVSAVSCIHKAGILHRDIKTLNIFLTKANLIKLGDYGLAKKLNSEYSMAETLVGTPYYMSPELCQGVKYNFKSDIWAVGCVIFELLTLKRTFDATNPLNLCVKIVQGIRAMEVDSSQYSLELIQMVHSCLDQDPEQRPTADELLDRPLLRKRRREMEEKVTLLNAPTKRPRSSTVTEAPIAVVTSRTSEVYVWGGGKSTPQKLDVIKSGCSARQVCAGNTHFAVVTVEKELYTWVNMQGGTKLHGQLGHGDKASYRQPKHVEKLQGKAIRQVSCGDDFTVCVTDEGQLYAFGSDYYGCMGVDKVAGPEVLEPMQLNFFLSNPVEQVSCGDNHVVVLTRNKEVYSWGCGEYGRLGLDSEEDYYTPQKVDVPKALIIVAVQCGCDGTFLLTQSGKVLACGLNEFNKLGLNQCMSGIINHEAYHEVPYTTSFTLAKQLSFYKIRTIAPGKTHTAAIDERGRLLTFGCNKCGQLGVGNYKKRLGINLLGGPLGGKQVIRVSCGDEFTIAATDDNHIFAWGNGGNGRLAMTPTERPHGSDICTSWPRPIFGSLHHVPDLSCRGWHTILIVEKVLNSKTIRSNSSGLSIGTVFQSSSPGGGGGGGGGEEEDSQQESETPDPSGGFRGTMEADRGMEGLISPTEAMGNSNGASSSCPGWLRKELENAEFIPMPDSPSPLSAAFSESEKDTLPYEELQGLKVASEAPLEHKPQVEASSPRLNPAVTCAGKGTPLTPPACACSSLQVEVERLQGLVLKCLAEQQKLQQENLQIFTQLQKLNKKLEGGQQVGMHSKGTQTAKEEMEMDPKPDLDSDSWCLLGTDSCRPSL", "assay": "Inhibition of NEK9 (unknown origin) assessed as remaining activity at 1 uM by Kinome scan method relative to control"}, "[13]": {"target": "Wee1-like protein kinase (Homo sapiens) (UniProt P30291)", "assay": "Inhibition of WEE1 (unknown origin) assessed as remaining activity at 1 uM by Kinome scan method relative to control"}, "[14]": {"target": "cGMP-dependent protein kinase 2 (Homo sapiens) (UniProt Q13237)", "assay": "Inhibition of PRKG2 (unknown origin) assessed as remaining activity at 1 uM by Kinome scan method relative to control"}, "[15]": {"tested_on": "Mast/stem cell growth factor receptor Kit (Homo sapiens), P10721 [D816H]", "assay": "Inhibition of KIT D816H mutant (unknown origin) assessed as remaining activity at 1 uM by Kinome scan method relative to control"}, "[16]": {"target": "Serine/threonine-protein kinase PAK 1 (Homo sapiens) (UniProt Q13153)", "assay": "Inhibition of PAK1 (unknown origin) assessed as remaining activity at 1 uM by Kinome scan method relative to control"}, "Mus musculus [17]": {"tested_on": "Mus musculus", "assay": "Protection against human hepatocyte transplanted FRG mouse assessed as increase in FAH level at 1 mg/kg, ip administrated once a daily for 28 days by H&E staining based immunohistochemical analysis", "format": "functional, organism-based", "settings": "Liver, time 28.0 day"}, "[18]": {"tested_on": "Tyrosine-protein kinase ABL1 (Homo sapiens), P00519 [Q252H]", "assay": "Inhibition of ABL1 Q252H mutant (unknown origin) assessed as remaining activity at 1 uM by Kinome scan method relative to control", "summary_of_the_method": "as §1"}, "[19]": {"tested_on": "Tyrosine-protein kinase ABL1 (Homo sapiens), P00519 [F317I]", "assay": "Inhibition of phosphorylated ABL1 F317I mutant (unknown origin) assessed as remaining activity at 1 uM by Kinome scan method relative to control"}, "[20]": {"assay": "MRT (0 to infinity) in male Sprague-Dawley rat at 10 mg/kg, po measured for 24 hrs by LC-MS/MS analysis", "format": "ADME, organism-based", "settings": "in vivo"}, "[21]": {"target": "Fibroblast growth factor receptor 2 (Homo sapiens) (UniProt P21802)", "assay": "Inhibition of FGFR2 (unknown origin) assessed as remaining activity at 1 uM by Kinome scan method relative to control"}, "[22]": {"tested_on": "Tyrosine-protein kinase ABL1 (Homo sapiens), P00519 [T315I]", "assay": "Inhibition of phosphorylated ABL1 T315I mutant (unknown origin) assessed as remaining activity at 1 uM by Kinome scan method relative to control"}, "Mus musculus [23]": {"tested_on": "Mus musculus", "assay": "In vivo inhibition of MST1/2 in wild-type Mst1fl/fl Mst2fl/fl mouse assessed as decrease in MOB1 phosphorylation level at 1 mg/kg, ip administrated daily for 7 days by immunoblot analysis", "format": "functional, organism-based", "settings": "Liver, time 7.0 day"}, "[24]": {"target": "Casein kinase I isoform gamma-3 (Homo sapiens) (UniProt Q9Y6M4)", "assay": "Inhibition of CSNK1G3 (unknown origin) assessed as remaining activity at 1 uM by Kinome scan method relative to control", "summary_of_the_method": "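Active-site-dependent competition-binding profiling (KINOMEscan) at 1 μM against a 468-kinase panel; compound supplied from a 10 mM DMSO stock. Read-out is ctrl% = (test signal − positive control signal)/(negative control signal − positive control signal) × 100. DMSO is the negative control (100%) and a control compound the positive control (0%). Lower ctrl% means tighter binding.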"}, "[25]": {"target": "Aurora kinase C (Homo sapiens) (UniProt Q9UQB9)", "assay": "Inhibition of AURKC (unknown origin) assessed as remaining activity at 1 uM by Kinome scan method relative to control", "summary_of_the_method": "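KINOMEscan active-site-dependent competition-binding panel of 468 kinases, compound at 1 μM from a DMSO stock. Result reported as ctrl% = (test signal − positive control signal)/(negative control signal − positive control signal) × 100. The negative control is DMSO (100%) and the positive control is a control compound (0%). Lower ctrl% means tighter binding.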"}}, "note": "Activity calls are given as the source filed them. No cut-off for these calls is given here.", "data": [{"smiles": "CN1C(=O)c2sccc2N(C)c2nc(Nc3ccc(S(N)(=O)=O)cc3)ncc21", "values": [{"measurement": "Activity", "setting": "[1]", "result": 100, "unit": "%"}, {"measurement": "Activity", "setting": "[2]", "result": "Non-Toxic"}, {"measurement": "IC50", "setting": "Aurora kinase B", "result": 19.1, "unit": "nM"}, {"measurement": "Activity", "setting": "[3]", "result": 96, "unit": "%"}, {"measurement": "Activity", "setting": "[4]", "result": 15, "unit": "%"}, {"measurement": "inhibition", "setting": "Homo sapiens", "result": "Active"}, {"measurement": "Activity", "setting": "[5]", "result": 79, "unit": "%"}, {"measurement": "Activity", "setting": "[6]", "result": 100, "unit": "%"}, {"measurement": "Activity", "setting": "[7]", "result": 100, "unit": "%"}, {"measurement": "Activity", "setting": "[8]", "result": 100, "unit": "%"}, {"measurement": "Activity", "setting": "[9]", "result": 100, "unit": "%"}, {"measurement": "Activity", "setting": "[10]", "result": 83, "unit": "%"}, {"measurement": "Activity", "setting": "[11]", "result": 98, "unit": "%"}, {"measurement": "Activity", "setting": "[12]", "result": 94, "unit": "%"}, {"measurement": "Activity", "setting": "[13]", "result": 100, "unit": "%"}, {"measurement": "Activity", "setting": "[14]", "result": 95, "unit": "%"}, {"measurement": "Activity", "setting": "[15]", "result": 85, "unit": "%"}, {"measurement": "Activity", "setting": "[16]", "result": 100, "unit": "%"}, {"measurement": "Activity", "setting": "Mus musculus [17]", "result": "Active"}, {"measurement": "Activity", "setting": "[18]", "result": 15, "unit": "%"}, {"measurement": "Activity", "setting": "[19]", "result": 39, "unit": "%"}, {"measurement": "MRT inf", "setting": "[20]", "result": 7.34, "unit": "h"}, {"measurement": "Activity", "setting": "[21]", "result": 100, "unit": "%"}, {"measurement": "Activity", "setting": "[22]", "result": 1.6, "unit": "%"}, {"measurement": "inhibition", "setting": "Mus musculus [23]", "result": "Active"}, {"measurement": "Activity", "setting": "[24]", "result": 72, "unit": "%"}, {"measurement": "Activity", "setting": "[25]", "result": 95, "unit": "%"}]}]}
